Measurements of several laboratories.
pEC50, pIC50: −log10 of the molar value. In brackets after ≈: the same amount, converted by molar mass.

Structure (SMILES)	organism	assay	system	setting	endpoint	value
C[C@@H](c1ncncc1F)[C@](O)(Cn1cncn1)c1ccc(F)cc1F	Acanthamoeba castellanii	parasite growth, resazurin	–	7 days	pIC50	4.66
Cc1nc2sccn2c1C(=O)N1CCN(CCn2cc(-c3ccc(C(C)(C)C)cc3)nn2)CC1	Mycolicibacterium smegmatis	microbial growth	–	72 h	pIC50	< 3.89
CCc1nc(N)nc(N)c1-c1ccc(Cl)cc1	Toxoplasma gondii	parasite growth	human Fibroblast	intracellular	pIC50	4.79
COc1cc2[nH]c3cc(Oc4ccc(OC(F)(F)F)cc4)ccc3c(=O)c2cc1F	Toxoplasma gondii	parasite growth	–	72 h, intracellular	pEC50	9.20
N=C(NCCCCCCNC(=N)NC(=N)Nc1ccc(Cl)cc1)NC(=N)Nc1ccc(Cl)cc1	Acanthamoeba castellanii	parasite growth, resazurin	–	96 h	pIC50	5.22
CCc1cc(Nc2cc(=O)n(CCCCO)c(=O)[nH]2)ccc1C	Lacticaseibacillus casei	microbial growth, agar dilution	–	48 h	MIC	32 µg/mL (≈ 101 µM)
N#Cc1cc(-c2nc3ccccc3s2)c(=O)n(NS(=O)(=O)c2ccccc2)c1N	Human mastadenovirus B	plaque formation	HEp-2	–	IC50	110 µg/mL
O=C1C(O)=C([C@H]2CC[C@H](c3ccc(Cl)cc3)CC2)C(=O)c2ccccc21	Toxoplasma gondii	parasite growth	–	72 h, intracellular	pEC50	7.97
CC(C)(C)C1=CC(=NNC(=O)C2CCCCC2)C=C(C(C)(C)C)C1=O	Toxoplasma gondii	parasite growth, fluorescence	–	5 days, intracellular	pIC50	< 4.00
O=c1[nH]c(NCc2ccc(Cl)c(Cl)c2)nc2ncn(CCCCCN3CCOCC3)c12	Lacticaseibacillus casei	microbial growth, agar dilution	–	48 h	MIC	16 µg/mL (≈ 34.4 µM)
Cc1ccc(C(=O)ON=C2C=C(C(C)(C)C)C(=O)C(C(C)(C)C)=C2)cc1	Toxoplasma gondii	parasite growth, fluorescence	–	5 days, intracellular	pIC50	4.89
OC[C@H]1O[C@@H](n2ccc3c(O)ncnc32)[C@H](O)[C@@H]1O	Toxoplasma gondii	parasite growth	human Fibroblast	intracellular	pIC50	4.44
